Results on 2 compounds are retold here after ChEMBL document CHEMBL3124924, “Bifunctional ethyl 2-amino-4-methylthiazole-5-carboxylate derivatives: synthesis and in vitro biological evaluation as antimicrobial and anticancer agents” (2014).

Test [1] deals with Candida albicans. Kind of test: Antifungal activity against Candida albicans ATCC 10231 assessed as growth inhibition at 1 mg/mL after 48 hrs by agar-cup diffusion method. The class given is functional. To be noted: ATCC 10231, 48 h, read-out: DIZ. A digest of the protocol:
(§1)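 Agar-cup diffusion: 1 mL of 6 h broth culture seeded per 100 mL molten sterile agar at 45 °C and poured into plates. 8 mm cups cut, each filled with 0.1 mL of 1 mg/mL test solution. Incubated 37 °C for 24 h, 48 h for C. albicans. DMSO control per organism. Inhibition zone diameter in mm, mean of three measurements.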

Test [2] concerns Escherichia coli. Kind of test: Antibacterial activity against Escherichia coli ATCC 25922 assessed as growth inhibition at 1 mg/mL after 24 hrs by agar-cup diffusion method. The settings on record: ATCC 25922, 24 h, read-out: DIZ. Format: functional. The procedure, abridged:
as §1

Test [3] deals with Bacillus spizizenii. In words: Antibacterial activity against Bacillus subtilis ATCC 6633 assessed as growth inhibition at 1 mg/mL after 24 hrs by agar-cup diffusion method. The class given is functional. The settings on record: ATCC 6633, 24 h, read-out: DIZ. A digest of the protocol: as §1
The next test relates to Aspergillus niger. In words: Antifungal activity against Aspergillus niger assessed as growth inhibition at 1 mg/mL after 24 hrs by agar-cup diffusion method. The class given is functional, organism-based. A digest of the protocol:
as §1

Test [4] relates to Candida albicans. In words: Fungicidal activity against Candida albicans ATCC 10231 after 18 hrs. The class given is functional. The settings on record: ATCC 10231, 18 h. The procedure, abridged:
(§2)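 Continuation of the broth-dilution MIC test. A loopful from each tube without visible growth spread on a quarter of a Mueller-Hinton agar plate and incubated 18 h. Lowest concentration giving no growth on subculture taken as the MBC.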

Test [5] deals with Candida albicans. Kind of test: Antifungal activity against Candida albicans ATCC 10231 assessed as growth inhibition after 48 hrs by two-fold serial dilution assay. To be noted: ATCC 10231, 48 h. Format: functional. The procedure, abridged:
(§3)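 Twofold serial broth dilution run on compounds giving inhibition zones of 13 mm or more. Organisms pre-grown in suitable broth at 37 °C, 24 h for bacteria and 48 h for fungi. Dilution series 200, 100, 50, 25, 12.5, 6.25. Each 5 mL tube inoculated with 0.1 mL and incubated 37 °C for 48 h. Tubes scored for presence or absence of growth.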

Test [6] has as its system Bacillus spizizenii. Kind of test: Bactericidal activity against Bacillus subtilis ATCC 6633 after 18 hrs. Format: functional. To be noted: ATCC 6633, 18 h. The procedure, abridged: as §2
Test [7] relates to Bacillus spizizenii. In words: Antibacterial activity against Bacillus subtilis ATCC 6633 assessed as growth inhibition after 48 hrs by two-fold serial dilution assay. The class given is functional. To be noted: ATCC 6633, 48 h. A digest of the protocol: as §3
For test [8], the system named is Staphylococcus aureus. In words: Bactericidal activity against Staphylococcus aureus ATCC 6538 after 18 hrs. Format: functional. The settings on record: ATCC 6538, 18 h. A digest of the protocol: as §2
For test [9], the system named is Staphylococcus aureus. In words: Antibacterial activity against Staphylococcus aureus ATCC 6538 assessed as growth inhibition after 48 hrs by two-fold serial dilution assay. Format: functional. The settings on record: ATCC 6538, 48 h. The procedure, abridged: as §3
For test [10], the system named is Staphylococcus aureus. Kind of test: Antibacterial activity against Staphylococcus aureus ATCC 6538 assessed as growth inhibition at 1 mg/mL after 24 hrs by agar-cup diffusion method. The settings on record: ATCC 6538, 24 h, read-out: DIZ. The class given is functional. The procedure, abridged:
as §1

The test system of test [11] is Pseudomonas aeruginosa. In words: Antibacterial activity against Pseudomonas aeruginosa ATCC 27853 assessed as growth inhibition at 1 mg/mL after 24 hrs by agar-cup diffusion method. Format: functional. The settings on record: ATCC 27853, 24 h, read-out: DIZ. A digest of the protocol:
as §1

The subject of test [12] is Pseudomonas aeruginosa. Kind of test: Bactericidal activity against Pseudomonas aeruginosa ATCC 27853 after 18 hrs. The settings on record: ATCC 27853, 18 h. The class given is functional. The procedure, abridged: as §2
The test system of test [13] is Pseudomonas aeruginosa. Kind of test: Antibacterial activity against Pseudomonas aeruginosa ATCC 27853 assessed as growth inhibition after 48 hrs by two-fold serial dilution assay. The class given is functional. To be noted: ATCC 27853, 48 h. The procedure, abridged:
as §3

The test system of test [14] is Escherichia coli. Kind of test: Bactericidal activity against Escherichia coli ATCC 25922 after 18 hrs. The class given is functional. To be noted: ATCC 25922, 18 h. The procedure, abridged:
as §2

Test [15] relates to Escherichia coli. Kind of test: Antibacterial activity against Escherichia coli ATCC 25922 assessed as growth inhibition after 48 hrs by two-fold serial dilution assay. The class given is functional. The settings on record: ATCC 25922, 48 h. The procedure, abridged: as §3

SMILES strings stand for the structures. ≈ marks a conversion by molar mass, not a printed value. Calls of active or inactive are those of the source.

In the case of `CCOC(=O)c1sc(NC(=O)CN2CCOCC2)nc1C`, the zone of inhibition at 1000 µg/mL with Candida albicans [1], in the test on Escherichia coli [2], in the test on Bacillus spizizenii [3], in the test with Staphylococcus aureus [10] and in the test on Pseudomonas aeruginosa [11] was > 13 mm each time. In the test with Aspergillus niger, the “growth inhibition (GI)” value was “inactive”. The MFC (in general, the smallest concentration meeting the test's criterion for killing the fungus) with Candida albicans [4] came to 100 µg/mL (≈ 319 µM). In addition, the MIC (commonly the lowest concentration that inhibits growth of the organism) in the test on Candida albicans [5] was found to be 100 µg/mL (≈ 319 µM); in the test with Bacillus spizizenii [7], 100 µg/mL (≈ 319 µM); in the test with Staphylococcus aureus [9], 50 µg/mL (≈ 160 µM). For the same compound, the MBC (as a rule, the smallest concentration meeting the test's criterion for killing) in the test on Bacillus spizizenii [6] is 100 µg/mL (≈ 319 µM); with Staphylococcus aureus [8] it was 50 µg/mL (≈ 160 µM).

As for `CCOC(=O)c1sc(NC(=S)Nc2ccc(F)cc2)nc1C`, the zone of inhibition at 1000 µg/mL in the test on Candida albicans [1], with Escherichia coli [2], in the test on Bacillus spizizenii [3], in the test on Staphylococcus aureus [10] and in the test with Pseudomonas aeruginosa [11] was > 13 mm each time. Besides, the “growth inhibition (GI)” value in the test on Aspergillus niger is “inactive”. In addition, in the test on Candida albicans [4], the MFC was 50 µg/mL (≈ 147 µM). Also, the MIC with Candida albicans [5] was determined as 25 µg/mL (≈ 73.7 µM); in the test on Pseudomonas aeruginosa [13], 100 µg/mL (≈ 295 µM); in the test on Escherichia coli [15] it was 25 µg/mL (≈ 73.7 µM); in the test on Bacillus spizizenii [7] it was 25 µg/mL (≈ 73.7 µM); in the test on Staphylococcus aureus [9], 12.5 µg/mL (≈ 36.8 µM). In addition, the MBC in the test with Pseudomonas aeruginosa [12] came out at 100 µg/mL (≈ 295 µM); against Escherichia coli [14] it was 25 µg/mL (≈ 73.7 µM); with Bacillus spizizenii [6], 25 µg/mL (≈ 73.7 µM); in the test on Staphylococcus aureus [8] it was 12.5 µg/mL (≈ 36.8 µM).
